Source: PubChem BioAssay (several laboratories)
AHR act: activates the human aryl hydrocarbon receptor; P35869; AID 2796; 320,000 compounds, 2.5% hits; AHR-responsive luciferase reporter cells, luminescence; activation, % at 5 µM; in the data active = activation above about 47%;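 also: 0% = vehicle wells and 100% = reference agonist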
Target sequence (P35869 whole entry, looked up): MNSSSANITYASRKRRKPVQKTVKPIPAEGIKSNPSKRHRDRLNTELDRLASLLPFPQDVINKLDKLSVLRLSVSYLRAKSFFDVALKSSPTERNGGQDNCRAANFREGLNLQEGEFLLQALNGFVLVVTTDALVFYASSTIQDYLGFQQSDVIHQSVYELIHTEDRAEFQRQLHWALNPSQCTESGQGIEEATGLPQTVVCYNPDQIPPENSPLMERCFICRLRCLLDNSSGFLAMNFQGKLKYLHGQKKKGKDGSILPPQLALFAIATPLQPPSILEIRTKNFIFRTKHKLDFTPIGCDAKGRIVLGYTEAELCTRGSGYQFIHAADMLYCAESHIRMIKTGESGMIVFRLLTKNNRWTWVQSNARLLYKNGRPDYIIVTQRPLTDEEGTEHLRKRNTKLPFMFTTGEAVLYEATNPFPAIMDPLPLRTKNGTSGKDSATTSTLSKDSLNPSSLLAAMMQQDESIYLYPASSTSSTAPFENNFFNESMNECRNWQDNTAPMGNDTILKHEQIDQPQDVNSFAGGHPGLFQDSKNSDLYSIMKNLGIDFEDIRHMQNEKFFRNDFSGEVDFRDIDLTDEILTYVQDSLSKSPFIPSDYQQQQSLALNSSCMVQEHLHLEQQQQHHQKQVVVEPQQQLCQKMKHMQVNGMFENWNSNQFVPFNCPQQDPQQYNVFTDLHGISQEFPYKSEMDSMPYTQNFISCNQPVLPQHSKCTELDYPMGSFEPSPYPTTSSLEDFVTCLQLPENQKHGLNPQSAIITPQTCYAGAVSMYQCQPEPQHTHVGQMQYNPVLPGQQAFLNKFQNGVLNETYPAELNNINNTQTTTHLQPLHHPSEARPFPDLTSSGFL
STAT3 activator: activators of IL-6 induced STAT3 signaling | U3A cells, IL-6 STAT3-luciferase reporter, luminescence; 100% = signal with IL-6 EC80 alone | activation (% of control), % at 5.6 µM | 190,000 compounds, 0.91% hits | AID 871;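 active = activation above the screen-wide mean of compound activation plus 3 SD, cut at about 130% in these data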;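 also: 0% = background luminescence of wells with medium and substrate only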
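Material: STAT1-lacking human U3A cells, STAT3 luciferase reporter | Benchmarks: IL-6-only wells as 100% reference | Probe or stimulus: IL-6 (33 ng/mL) | Timing: Compound 1 h, then IL-6 6 h at 37 °C | Detection: Luminescence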
Hsp70 act: transcriptional activators of Hsp70; HeLa Hsp70 promoter luciferase reporter, luminescence; scaled: vehicle 0, proteasome-inhibitor control 100%; activation, % at 10 µM; 200,000 compounds, 0.04% hits;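 active = activation above the mean across all tested compounds plus 3 SD, cutoff set per campaign, cut at about 5.5% in these data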;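 also: 100% = MG132 at 30 µM as the positive control and 0% = DMSO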
HSF1 inh: HSF1 inhibition; NIH3T3-HGL HSE-luciferase, MG132-induced, luminescence 8 h; hits give low values; activity change, negative = inhibition, % at 7.5 µM (by protocol); 300,000 compounds, 0.77% hits; AID 2098;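 active = more than half of replicate wells show activity change below -50%, luminescence cut by over half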;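 also: luciferase reports HSF-1 transcriptional activity via heat shock element; 0% = median of DMSO wells and -100% = zero luminescence signal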
PERK inhibitor: inhibitors of human PERK kinase; Q9NZJ5; inhibition, % at 5.6 µM; CHO PERK-DD fusion, SEAP luminescence translation reporter; AID 1416; 220,000 compounds, 0.17% hits;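 active = inhibition above the mean inhibition of all tested compounds plus 3 SD, set separately per screening campaign, cut at about 2.9% in these data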;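 also: PERK kinase domain activated by AP20187 dimerizer at 100 nM; 0% = DMSO with dimerizer and 100% = rapamycin at 8.4 µM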
PolyA inhibitor: yeast polyadenylation inhibition. S. cerevisiae SKY197-pL101 polyadenylation reporter, beta-gal luminescence; efflux-impaired pdr1/pdr3 knockout yeast; score 100 = 6 SD above DMSO. activity score, % at 12 µM. 300,000 compounds, 0.02% hits;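 active = lowest replicate activity score at least 50, where 100 means six control SD above control mean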;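 also: yeast exposed to compound for 9 h at 30 °C; higher score means more reporter readthrough which indicates perturbed polyadenylation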
Numbers without * were called inactive; nt = not tested or not shown. Shown are actives, neighbours in structure and some others; about 3.6% of the full set was active somewhere.

SMILES	AHR act	STAT3 activator	Hsp70 act	HSF1 inh	PERK inhibitor	PolyA inhibitor
c1ccc2[nH]c(CSc3ncnc4c3oc3ccccc34)nc2c1	53*	114	0	10	-2	-18
Cc1cc(=O)oc2cc(OCC(O)Cn3ccnc3)ccc12 (configuration not stated)	52*	nt	nt	1	nt	-6
Cc1nc(=O)c(-c2ccccc2)c(C)n1-c1cccc(/C=C/C(=O)O)c1	0	nt	nt	-8	nt	-9
CCOc1cc(/C=C2\SC(=O)N=C2N)ccc1O	48*	96	0	0	0	-12
Cc1noc(C)c1COc1ccc(C(=O)N2CCC(C(N)=O)CC2)cc1	4	nt	nt	nt	nt	nt
COc1ccc(C(=O)C[n+]2cc(Br)cc3ccccc32)cc1[N+](=O)[O-]	71*	nt	nt	4	nt	6
Cc1ccc(C(=O)N/N=c2\oc3ccccc3cc2C(N)=O)cc1	23	nt	nt	8	nt	-3
COc1cc2c(cc1OC)CN(c1ccc(F)cc1[N+](=O)[O-])CC2	59*	nt	nt	47	nt	-8
Cc1ccsc1C(=O)Nc1nc2ccccc2[nH]1	111*	nt	nt	28	0	-5
CCC1Oc2ccccc2N(CC(=O)NC2CCCCC2)C1=O (configuration not stated)	1	nt	nt	8	nt	-6
O=C(Nc1ccc(F)cc1)Nc1ccc2c(c1)OCO2	67*	nt	nt	17	nt	12
Cc1c2cnn(-c3ccccc3)c(=O)c2c(C)n1CCCC(=O)NCCN1CCN(C)CC1	2	nt	nt	-3	3.7*	15
Cc1ccc(C(=O)Nc2cc3[nH]c(=O)oc3cc2C)cc1	31	nt	nt	-11	nt	7
Fc1ccccc1/C=N/NC(=S)Nc1ccc(Cl)cc1Cl	77*	89	0	1	1	5
Cc1cc(C(=O)CSc2nnc(-c3cccs3)o2)c(C)n1-c1ccccc1	6	64	0	-73*	1	-30
Nc1nc(Cl)nc2c1ncn2C1CC(O)C(CO)O1 (configuration not stated)	0	nt	nt	-46	nt	7
CC(=NCCc1ccccc1)C1=C(O)CCC1=O	1	96	0	-41	-1	6
O=C1CCCN1CCC1CCN(C(=O)Nc2ccccc2)CC1	0	106	0	-68*	1	-12
CCCC(=O)Nc1nc(C)c(-c2csc(Nc3ccccc3C)n2)s1	15	101	0	0	0	7
Cc1[nH]c2ccccc2c1NC(=O)CN1CCN(C(=O)c2ccco2)CC1	15	nt	nt	-2	0	-6
CCn1cc(Cl)c(C(=O)Nc2ccccc2C(N)=O)n1	54*	102	0	8	1	0
COc1cc2c(cc1NC(=O)CSc1nnc(Cc3cccs3)n1C)oc1ccccc12	47*	113	0	nt	-1	-11
Cc1[nH]c2ccccc2c1N=Nc1ccc(F)cc1	67*	125	0	4	0	-33
COc1cccc(N(CC(=O)Nc2ccc3c(c2)OCO3)S(=O)(=O)c2ccccc2)c1	76*	110	0	-5	-2	4
Cc1ccc2nc(C)c(C(=O)N/N=C/c3ccc(N4CCOCC4)cc3)cc2c1	10	108	0	6	0	-7
SMILES	AHR act	STAT3 activator	Hsp70 act	HSF1 inh	PERK inhibitor	PolyA inhibitor
C/C(Cn1nc([N+](=O)[O-])cc1C)=N\NC(=O)COc1c(Cl)cc(Cl)cc1Cl	1	102	-1	-3	0	7
COc1cc(NC(=O)c2ccc(Br)cc2)c(OC)cc1NC(=O)c1ccccc1	63*	nt	nt	2	nt	8
C=CCn1c(C)cc(C(=O)CSc2nnc(NC(C)C)s2)c1C	5	105	0	-59*	0	-8
O=C(O)COc1ccccc1/C=N/NC(=O)c1ccc2c(c1)OCCO2	4	nt	nt	-60*	nt	20
C=CCn1cccc(C(=O)Nc2ccc(C)cc2)c1=O	55*	nt	nt	19	nt	0
Cc1ccc(S(=O)(=O)N2CCC(C(=O)OCC(=O)NC(C)c3ccc(F)cc3)CC2)cc1C (configuration not stated)	0	nt	nt	nt	nt	nt
Cn1cc([N+](=O)[O-])c(C(=O)NCc2ccccc2)n1	2	nt	nt	-5	2	6
O=C(Nc1cccnc1)c1ccccc1O	54*	98	0	2	0	6
CCOC(=O)c1sc(N/N=C/c2ccccc2)nc1C	61*	111	0	-2	0	12
